Tests used:
Assay type in all cases: nucleic-acid assay
Nucleic Acid [1] = experiment: Binding affinity to5'-GCTAAAAAGACAGAGAGATCG-3'/5'- CGATCTCTCTGTCTTTTTAGC-3' double stranded DNA assessed as melting temperature at 1.5 uM in sodium phosphate buffer at pH 7 by UV spectrophotometric analysis
How it was run: (§1)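 UV melting of triplexes between each modified TFO and the 21-bp duplex target, in 7 mM sodium phosphate buffer (pH 7.0), 140 mM KCl and 10 mM MgCl₂. Each oligonucleotide at 1.5 µM final. Absorbance followed at 260 nm from 5 °C to 85 °C, scanned at 0.5 °C/min, to give Tm.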

Nucleic Acid [2] = experiment: Binding affinity to 5'-GCTAAAAAGATAGAGAGATCG-3'/5'- CGATCTCTCTATCTTTTTAGC-3' double stranded DNA assessed as melting temperature at 1.5 uM in sodium phosphate buffer at pH 7 by UV spectrophotometric analysis; how it was run: as §1
Nucleic Acid [3] = experiment: Binding affinity to 5'-GCTAAAAAGAGAGAGAGATCG-3'/5'- CGATCTCTCTCTCTTTTTAGC-3' double stranded DNA assessed as melting temperature at 1.5 uM in sodium phosphate buffer at pH 7 by UV spectrophotometric analysis; how it was run: as §1
Nucleic Acid [4] = experiment: Binding affinity to 5'-GCTAAAAAGAAAGAGAGATCG-3'/5'- CGATCTCTCTTTCTTTTTAGC-3' double stranded DNA assessed as melting temperature at 1.5 uM in sodium phosphate buffer at pH 7 by UV spectrophotometric analysis; how it was run: as §1
Nucleic Acid [5] = experiment: Binding affinity to 5'-GCTAAAAAGACAGAGAGATCG-3'/5'- CGATCTCTCTGTCTTTTTAGC-3' double stranded DNA assessed as melting temperature at 1.9 uM in sodium cacodylate buffer at pH 6.8 by UV spectrophotometric analysis
How it was run: (§2)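 Each oligonucleotide at 1.9 µM final. Absorbance at 260 nm recorded from 5 °C to 85 °C at 0.5 °C/min; Tm taken from the melting profile.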

Nucleic Acid [6] = experiment: Binding affinity to 5'-GCTAAAAAGATAGAGAGATCG-3'/5'- CGATCTCTCTATCTTTTTAGC-3' double stranded DNA assessed as melting temperature at 1.9 uM in sodium cacodylate buffer at pH 6.8 by UV spectrophotometric analysis; how it was run: as §2
Nucleic Acid [7] = experiment: Binding affinity to 5'-GCTAAAAAGAGAGAGAGATCG-3'/5'- CGATCTCTCTCTCTTTTTAGC-3' double stranded DNA assessed as melting temperature at 1.9 uM in sodium cacodylate buffer at pH 6.8 by UV spectrophotometric analysis; how it was run: as §2
Nucleic Acid [8] = experiment: Binding affinity to 5'-GCTAAAAAGAAAGAGAGATCG-3'/5'- CGATCTCTCTTTCTTTTTAGC-3' double stranded DNA assessed as melting temperature at 1.9 uM in sodium cacodylate buffer at pH 6.8 by UV spectrophotometric analysis; how it was run: as §2
Nucleic Acid [9] = experiment: Binding affinity to 5'-GCTAAAAAGACAGAGAGATCG-3'/5'- CGATCTCTCTGTCTTTTTAGC-3' double stranded DNA assessed as change in melting temperature at 1.5 uM in sodium phosphate buffer at pH 7 by UV spectrophotometric analysis

Cc1cn([C@H]2C[C@H](OP(=O)(O)OC[C@H]3O[C@@H](n4cc(C)c(=O)[nH]c4=O)C[C@@H]3OP(=O)(O)OC[C@H]3O[C@@H](n4cc(C)c(N)nc4=O)C[C@@H]3OP(=O)(O)OC[C@H]3O[C@@H](n4cc(C)c(=O)[nH]c4=O)C[C@@H]3OP(=O)(O)OC[C@H]3O[C@@H](n4cc(C)c(N)nc4=O)C[C@@H]3OP(=O)(O)OC[C@H]3O[C@@H](n4cc(C)c(=O)[nH]c4=O)C[C@@H]3OP(=O)(O)OC[C@H]3O[C@@H](c4cn(-c5ccccc5)nn4)C[C@@H]3OP(=O)(O)OC[C@H]3O[C@@H](n4cc(C)c(=O)[nH]c4=O)C[C@@H]3OP(=O)(O)OC[C@H]3O[C@@H](n4cc(C)c(N)nc4=O)C[C@@H]3OP(=O)(O)OC[C@H]3O[C@@H](n4cc(C)c(=O)[nH]c4=O)C[C@@H]3OP(=O)(O)OC[C@H]3O[C@@H](n4cc(C)c(=O)[nH]c4=O)C[C@@H]3OP(=O)(O)OC[C@H]3O[C@@H](n4cc(C)c(=O)[nH]c4=O)C[C@@H]3OP(=O)(O)OC[C@H]3O[C@@H](n4cc(C)c(=O)[nH]c4=O)C[C@@H]3OP(=O)(O)OC[C@H]3O[C@@H](n4cc(C)c(=O)[nH]c4=O)C[C@@H]3O)[C@@H](COP(=O)(O)O[C@H]3C[C@H](n4cc(C)c(=O)[nH]c4=O)O[C@@H]3CO)O2)c(=O)nc1N
Tm (Nucleic Acid [1]): 25 °C | Tm (Nucleic Acid [2]): 17 °C | Tm (Nucleic Acid [3]): < 10 °C | Tm (Nucleic Acid [4]): < 10 °C | Tm (Nucleic Acid [5]): 29 °C | Tm (Nucleic Acid [6]): 23 °C | Tm (Nucleic Acid [7]): 17 °C | Tm (Nucleic Acid [8]): 19 °C | ΔTm (Nucleic Acid [9]): 8 °C
